High-throughput results (PubChem BioAssay)
MEKK2mut PB1 HTS – signal of MEK5 binding to mutant human MEKK2 PB1 domain | actives 0.35% (n = 290,000) | bead flow cytometry, Alexa488-MEK5 binding to MEKK2 mutant | percent response, % at 10 µM; in the data active = percent response above about 24%, passing the limit was not always enough
MEKK3 PB1 HTS – MEKK3-MEK5 PB1 interaction, increase or decrease; bead-based flow cytometry, Alexa488-MEK5 binding to MEKK3; actives lie on both sides; 0 = blocked by unlabeled MEK5, 100 = vehicle; binding response (% of control), % at 10 µM; actives 1.4% (n = 290,000);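 active = binding response more than 3 SD above or below the average of its plate-row segment, actives on both sides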;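 note: Alexa488 bead fluorescence after subtracting the streptavidin-only scavenger bead signal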
MEKK2wt PB1 HTS – raises or lowers MEK5 binding to wildtype human MEKK2 PB1 domain; binding response (% of control), % at 10 µM; actives 1.1% (n = 290,000); bead flow cytometry, Alexa488-MEK5 binding to MEKK2 WT; actives lie on both sides; AID 1531; Q9Y2U5; in the data active = binding response below about 67% or above about 130%
ABCB1 inh – inhibitors of human ABCB1 transporter, ABCG2 counter-screen | P08183 | CCRF-Adr cells, JC-1 efflux, flow cytometry | inhibition, % at 6.6 µM | actives 0.067% (n = 190,000) | AID 1326; in the data active = inhibition above about 40%;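 note: higher value means more JC-1 retained so stronger ABCB1 efflux block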
ABCG2 block – blocks JC-1 efflux by human ABCG2 transporter; Q9UNQ0; IgMXP3 cells, flow cytometry; inhibition, % at 6.6 µM; actives 0.1% (n = 190,000); AID 1325;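 active = inhibition above 80%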
Target sequence (Q9UNQ0 whole entry, looked up): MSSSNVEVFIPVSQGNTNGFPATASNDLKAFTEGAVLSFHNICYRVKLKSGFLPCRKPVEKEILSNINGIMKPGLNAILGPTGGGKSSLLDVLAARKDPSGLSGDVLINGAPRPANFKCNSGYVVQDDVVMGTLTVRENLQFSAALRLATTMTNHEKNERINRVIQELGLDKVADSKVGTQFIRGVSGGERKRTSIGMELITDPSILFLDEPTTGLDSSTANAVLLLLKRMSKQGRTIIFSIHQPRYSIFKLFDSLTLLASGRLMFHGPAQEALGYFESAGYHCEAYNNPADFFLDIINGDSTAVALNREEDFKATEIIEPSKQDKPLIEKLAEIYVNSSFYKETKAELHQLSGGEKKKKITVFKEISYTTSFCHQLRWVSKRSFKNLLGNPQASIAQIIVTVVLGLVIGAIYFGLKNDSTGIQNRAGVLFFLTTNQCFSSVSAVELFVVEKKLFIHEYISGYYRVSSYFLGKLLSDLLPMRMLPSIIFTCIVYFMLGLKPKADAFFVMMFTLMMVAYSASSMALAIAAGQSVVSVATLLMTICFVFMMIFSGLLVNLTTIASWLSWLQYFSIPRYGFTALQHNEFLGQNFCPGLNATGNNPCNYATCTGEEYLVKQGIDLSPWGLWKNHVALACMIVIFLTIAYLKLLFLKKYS
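material = IgMXP3 (ABCG2) plus far-red-tagged CCRF-Adr (ABCB1) cells | amount = 3 million cells/mL, equal mix of both lines | also added = JC-1 transporter substrate | dosing = one concentration, 6.6 µM final | schedule = 10 min at 25 °C | measured by = flow cytometric JC-1 green MFI at 530 nm | read-out basis = percent efflux inhibition, scaled nicardipine 100% to DMSO 0%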
WT yeast gro inh – growth inhibition of WT yeast, mitochondrial fusion screen; mitochondrial fusion phenotypic screen, WT strain; inhibition, % at 10 µM; actives 2.1% (n = 190,000); AID 1362; in the data active = inhibition above about 58%; tested in S. cerevisiae
Numbers stand for hits; - = inactive; . = no result given; [ ] = another dose, or the depositor's remark. Only some compounds are listed: those with a hit (about 3.5% of all), similar ones and a draw of the others.

SMILES	MEKK2mut PB1 HTS	MEKK3 PB1 HTS	MEKK2wt PB1 HTS	ABCB1 inh	ABCG2 block	WT yeast gro inh
COc1ccc(Cc2nc3ccc(S(=O)(=O)N4CCOCC4)cc3[nH]2)cc1	-	-	-	-	-	79
COc1ccc(C(=O)NC23CC4CC(CC(C4)C2)C3)cc1	-	-	-	.	.	.
O=C(c1c(F)c(F)c(F)c(F)c1F)N(Cc1ccccc1)Cc1ccccc1	-	-	-	-	-	66
S=C(NCc1ccncc1)Nc1cccc(Cl)c1	-	-	-	-	-	-
COc1ccc(S(=O)(=O)Oc2ccc3ccccc3c2)cc1	-	-	-	-	-	60.4
Nc1cn(C2OC(CO)C(O)C2O)c(=O)[nH]c1=O (configuration not stated)	-	-	-	.	.	.
COC(=O)c1ccc(OC(=O)CCN2c3ccccc3Sc3ccccc32)cc1	-	-	-	-	-	61.3
FC(F)(F)c1ccc(Oc2ccc3ccccc3c2Br)nc1	-	-	-	-	-	81
O=C(NCCc1c[nH]c2ccccc12)c1cncc(Br)c1	-	-	-	-	-	-
c1ccc(-c2oc3ncnc(NCCN4CCOCC4)c3c2-c2ccccc2)cc1	-	-	-	-	-	-
C=CCn1c(SCC(=O)Nc2cccc(C(=O)OC)c2)nnc1C(C)NC(=O)c1cccs1 (configuration not stated)	-	-	-	-	-	83
Cn1c(=O)cc(OCCCC(=O)N2CCN(c3ccccc3)CC2)c2ccccc21	.	.	.	-	-	58
COc1ccc(NC(=O)CCC(=O)Nc2nnc(CC(C)C)s2)cc1Cl	-	-	-	.	.	.
O=C(CNC(=S)N(Cc1ccccc1)Cc1ccccc1F)NCc1ccc(Cl)cc1	-	-	-	-	-	81
O=P(OC1CCCCC1)(OC1CCCCC1)C(O)c1c(Cl)cccc1Cl (configuration not stated)	-	-	-	-	-	71
CCN(CC)S(=O)(=O)c1ccc2c(c1)N(CC(=O)N1CCCC1)C(=O)CO2	-	-	-	.	.	.
CCCc1nn(C)c(C(=O)Nc2ccc(C(C)(C)C)cc2)c1Cl	-	-	-	-	-	62.6
Cc1ccc(CS(=O)(=O)Cc2ccc(C(=O)NC3CCCC3)o2)cc1	-	-	-	.	.	.
COCCNc1nc(SCc2ccccc2)nc2sc3c(c12)CCC3	-	-	-	-	-	-
CC(C)c1nnc(SCC(=O)N2CCc3ccccc32)n1N	-	-	-	-	-	-
O=[N+]([O-])c1cc(C(F)(F)F)ccc1NCCc1c[nH]c2ccccc12	-	-	-	-	-	62
O=C(CNC(=S)N(Cc1ccccc1)Cc1ccccc1F)NCc1ccccc1	-	-	-	-	-	75
O=C(CN(Cc1ccccc1Cl)S(=O)(=O)c1ccc(Cl)cc1)N/N=C/c1ccc(C(=O)O)cc1	-	-	-	.	.	.
CCCSc1nc2c(=O)[nH][nH]c(=O)c2n1Cc1ccccc1	-	-	-	-	-	-
OCCN(Cc1ccccc1)CC(O)COc1ccc(-c2ccccc2)cc1 (configuration not stated)	-	-	-	-	-	66.0
SMILES	MEKK2mut PB1 HTS	MEKK3 PB1 HTS	MEKK2wt PB1 HTS	ABCB1 inh	ABCG2 block	WT yeast gro inh
CCC(=O)N1CCc2cc(S(=O)(=O)NCCC(=O)NC3CCCCCC3)ccc21	-	-	-	.	.	.
COc1cccc(/C=N\NC(C)=O)c1OC/C=C/c1ccccc1	-	-	-	.	.	.
COc1cc(-c2nc(CN3CCCCC3CCNC(C)=O)c(C)o2)ccc1F (configuration not stated)	-	-	-	.	.	.
O=C(NC1CCc2ccccc21)c1cc(COc2cncc(Cl)c2)on1 (configuration not stated)	-	-	-	.	.	.
CC12CCC(c3c(C(=O)Nc4nccs4)nn(-c4ccccc4)c31)C2(C)C (configuration not stated)	-	-	-	-	-	76
CCOc1ccccc1NC(=O)c1cc(S(=O)(=O)NCc2ccco2)ccc1F	-	-	-	.	.	.
Cc1ccc(NC(=S)NCCC(c2ccccc2)c2ccccc2)c(C)c1	-	-	-	-	-	65
Cc1cc(C(=O)NCCN2CCN(c3cccc(Cl)c3)CC2)n(-c2ccccc2)n1	-	-	-	-	-	-
CCOC(=O)c1c(-c2ccc(F)cc2)csc1NC(=O)C1CCCO1 (configuration not stated)	-	-	-	-	-	-
Cc1cc(C)c(C#N)c(N2CCN(CCOc3ccc(Cl)cc3)CC2)n1	-	-	-	-	-	65
Cc1ccc2nc(-c3ccccn3)c(NC3CCCC3)n2c1	-	-	-	-	-	74
COc1ccccc1Cn1c(/C=C/c2ccccc2)nc2ccccc21	-	-	-	-	-	79
CCOC(=O)CNC(=O)CSc1nc(-c2ccccc2)ns1	-	-	-	-	-	-
Cc1cc(C(=O)COc2cccnc2[N+](=O)[O-])c(C)n1-c1ccccc1	-	-	-	-	-	-
CC(C)Oc1ccccc1OCCCOc1cccc2cccnc12	-	-	-	-	-	81
CN(C)c1ccc(NC(=O)CN2CCC(NC(=O)C3CCCCC3)CC2)cc1	30	-	137	.	.	.
CN1CCN(S(=O)(=O)c2ccc(N3CCN(C(c4ccccc4)c4ccccc4)CC3)nc2)CC1	-	-	-	-	-	69
CCOc1cccc2sc(N(CCCN(C)C)C(=O)c3ccc(S(=O)(=O)N(CC)Cc4ccccc4)cc3)nc12	54	-	227	.	.	.
Cc1cc(N/N=C/c2cccc(Cl)c2)nc(-n2nc(C)cc2C)n1	-	-	-	.	.	.
C/C(CC(=O)Nc1ccc(C)c(Cl)c1)=N\NC(=O)c1cccc(O)c1	-	-	-	.	.	.
O=C(N/N=C/c1cn(-c2cccs2)nc1-c1ccccc1)c1ccccc1O	-	-	-	-	-	60
Oc1ccc(C[C@@H]2CNC(=S)N2CCCCC2CCCCC2)cc1	-	-	-	-	-	91.0
